Experimental data as given in publication PMC7744997 (Clinical Infectious Diseases: An Official Publication of …, 2020).

Experiments:
RSV [1] = conditions: healthy volunteers, 75–500 mg once daily for 7 days; cited from earlier work
RSV [2] = experiment: RSV RNA viral load from nasal swabs by qRT-PCR in RSV-infected infants; type: in vivo, respiratory syncytial virus
Summary of the method: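 Viral load was measured by quantitative real-time RT-PCR on midturbinate nasal swabs, taken over time during 7 days of once-daily oral dosing. After hospital discharge, no samples were taken until the day 7 visit. Results were expressed as median change from baseline.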

RSV infection = experiment: Clinical course of RSV infection; type: in vivo, human; conditions: JNJ-8678 (combined)
Summary of the method: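 Infants (>1 to ≤24 months, term-born, hospitalised ≤72 h before randomisation with PCR-confirmed RSV) got oral drug or placebo once daily for 7 days (4:1 randomisation) and were followed 28 days. Outcomes were hospital stay and time to clinical stability: the latest of end of supplemental oxygen, end of supplemental feeding, normal heart rate and normal respiratory rate. Times were shown as Kaplan-Meier curves. Clinician and caregivers completed PRESORS symptom questionnaires electronically.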

[3] = Safety/tolerability: adverse events in RSV-infected infants; type: in vivo, human
Summary of the method: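 Adverse events were recorded over 28 days in infants given oral drug or placebo once daily for 7 days. Events were graded with the DMID Pediatric Toxicity Tables (November 2007), and the investigator judged relatedness to study drug. Events causing rehospitalisation were counted as serious. Vital signs, ECGs and physical examination were also done.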

For `CS(=O)(=O)CCCn1c(Cn2c(=O)n(CC(F)(F)F)c3ccncc32)cc2cc(Cl)ccc21` [JNJ-53718678], the “Effect on viral load and clinical disease severity” value (RSV [1]) is given as “substantially reduced both viral load and clinical disease severity”, the “Dose-response relationship for antiviral effects” value (RSV [2]; across JNJ-8678 dose levels) is given as “no clear dose-response relationship was observed” and the “Reduction in viral load compared with placebo” value (RSV [2]; all doses combined) is given as “greater reduction in viral load with JNJ-8678 than placebo”. For the same compound, the “Median RSV viral load change from baseline” value (RSV [2]; by day 3, all JNJ-8678 doses combined) was −1.98 log10 copies/mL, the “Median time to clinical stability following the start of study treatment” value (RSV infection; placebo 56.7 hours) was 47.4 h and the “Median length of hospital stay” value (RSV infection; placebo 77.5 hours) was 77.7 h. For the same compound, the “Time after which all patients were clinically stable” value (RSV infection; placebo 121.1 hours) was 123.5 h, the “Maximum length of hospital stay observed” value (RSV infection; placebo 144.5 hours) was 150.4 h and the SAE bronchiolitis ([3]; 1/12, cohort 1b, mid-dose, 6 mg/kg QD) was 8%. For the same compound, the “Any AE” value ([3]; All cohorts, n=37) was 28 (76) no. (%), the “Any AE possibly related to placebo/JNJ-53718678” value ([3]; All cohorts, n=37) was 11 (30) no. (%) and the “Any AE probably related to placebo/JNJ-53718678” value ([3]; All cohorts, n=37) was 1 (3) no. (%). For the same compound, the “Any worst grade 1 or 2 AE” value ([3]; All cohorts, n=37) was 28 (76) no. (%), the “Any worst grade 3 or 4 AE” value ([3]; All cohorts, n=37) was 1 (3) no. (%) and the “Soft feces (AE)” value ([3]; All cohorts, n=37) was 7 (19) no. (%). The “URTI (AE)” value ([3]; All cohorts, n=37) was 8 (22) no. (%), the “Vomiting (AE)” value ([3]; All cohorts, n=37) was 8 (22) no. (%) and the “Serious AE” value ([3]; All cohorts, n=37, serious due to rehospitalization, not related to study drug) was 2 (5) no. (%). For the same compound, the “Any AE” value ([3]; High (cohorts 1d,2c,3c), n=9) was 7 (78) no. (%), the “Any AE possibly related to placebo/JNJ-53718678” value ([3]; High (cohorts 1d,2c,3c), n=9) was 2 (22) no. (%) and the “Any AE probably related to placebo/JNJ-53718678” value ([3]; High (cohorts 1d,2c,3c), n=9) was 0 no. (%). The “Any worst grade 1 or 2 AE” value ([3]; High (cohorts 1d,2c,3c), n=9) was 7 (78) no. (%), the “Any worst grade 3 or 4 AE” value ([3]; High (cohorts 1d,2c,3c), n=9) was 0 no. (%) and the “Serious AE” value ([3]; High (cohorts 1d,2c,3c), n=9) was 0 no. (%). For the same compound, the “Soft feces (AE)” value ([3]; High (cohorts 1d,2c,3c), n=9) was 0 no. (%), the “URTI (AE)” value ([3]; High (cohorts 1d,2c,3c), n=9) was 3 (33) no. (%) and the “Vomiting (AE)” value ([3]; High (cohorts 1d,2c,3c), n=9) was 4 (44) no. (%). For the same compound, the “Any AE” value ([3]; Low (cohorts 1a,2a,3a), n=12) was 9 (75) no. (%), the “Any AE possibly related to placebo/JNJ-53718678” value ([3]; Low (cohorts 1a,2a,3a), n=12) was 3 (25) no. (%) and the “Any AE probably related to placebo/JNJ-53718678” value ([3]; Low (cohorts 1a,2a,3a), n=12) was 0 no. (%). For the same compound, the “Any worst grade 1 or 2 AE” value ([3]; Low (cohorts 1a,2a,3a), n=12) was 9 (75) no. (%), the “Any worst grade 3 or 4 AE” value ([3]; Low (cohorts 1a,2a,3a), n=12) was 0 no. (%) and the “Soft feces (AE)” value ([3]; Low (cohorts 1a,2a,3a), n=12) was 2 (17) no. (%). For the same compound, the “URTI (AE)” value ([3]; Low (cohorts 1a,2a,3a), n=12) was 1 (8) no. (%), the “Vomiting (AE)” value ([3]; Low (cohorts 1a,2a,3a), n=12) was 0 no. (%) and the “Any AE” value ([3]; Mid (cohorts 1b,2b,3b), n=12) was 10 (83) no. (%). For the same compound, the “Any AE possibly related to placebo/JNJ-53718678” value ([3]; Mid (cohorts 1b,2b,3b), n=12) was 4 (33) no. (%), the “Any AE probably related to placebo/JNJ-53718678” value ([3]; Mid (cohorts 1b,2b,3b), n=12) was 1 (8) no. (%) and the “Any worst grade 1 or 2 AE” value ([3]; Mid (cohorts 1b,2b,3b), n=12) was 10 (83) no. (%). The “Any worst grade 3 or 4 AE” value ([3]; Mid (cohorts 1b,2b,3b), n=12) was 1 (8) no. (%), the “Soft feces (AE)” value ([3]; Mid (cohorts 1b,2b,3b), n=12) was 3 (25) no. (%) and the “URTI (AE)” value ([3]; Mid (cohorts 1b,2b,3b), n=12) was 4 (33) no. (%). For the same compound, the “Vomiting (AE)” value ([3]; Mid (cohorts 1b,2b,3b), n=12) was 3 (25) no. (%), the “Any AE” value ([3]; Mid-high (cohort 1c), n=4) was 2 (50) no. (%) and the “Any AE possibly related to placebo/JNJ-53718678” value ([3]; Mid-high (cohort 1c), n=4) was 2 (50) no. (%). The “Any AE probably related to placebo/JNJ-53718678” value ([3]; Mid-high (cohort 1c), n=4) was 0 no. (%), the “Any worst grade 1 or 2 AE” value ([3]; Mid-high (cohort 1c), n=4) was 2 (50) no. (%) and the “Any worst grade 3 or 4 AE” value ([3]; Mid-high (cohort 1c), n=4) was 0 no. (%). For the same compound, the “Serious AE” value ([3]; Mid-high (cohort 1c), n=4) was 0 no. (%), the “Soft feces (AE)” value ([3]; Mid-high (cohort 1c), n=4) was 2 (50) no. (%) and the “URTI (AE)” value ([3]; Mid-high (cohort 1c), n=4) was 0 no. (%). For the same compound, the “Vomiting (AE)” value ([3]; Mid-high (cohort 1c), n=4) was 1 (25) no. (%) and the “Patients with AEs considered at least possibly related to JNJ-8678” value ([3]; all JNJ-8678, 11/37) was 30%.
